# Test results taken from ChEMBL document CHEMBL1811752, “Synthesis and pharmacological characterization of bicyclic triple reuptake inhibitor 3-aryl octahydrocyclopenta[c]pyrrole analogues” (J Med Chem, 2011).
# Assays:
# [1] = tested on: Brain; experiment: Drug level in mouse brain at 30 mg/kg, po; assay type: ADME, organism-based; design: dose 30 mg/kg, route oral; details: in vivo
# Summary of the method: (§1)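 Male mice dosed orally at 3, 10 or 30 mg/kg in 5% transcutol/saline, 60 min before the tail suspension test. Terminal whole brain (ng/g) and plasma (ng/mL) samples taken from the test animals. Brain/plasma ratio derived from these levels.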
# [2] = Plasma protein binding in mouse; assay type: ADME, cell-free; details: read-out: PPB (converted)
# Summary of the method: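 Protein binding measured with mouse plasma protein.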
# [3] = tested on: Brain; experiment: Drug level in mouse brain at 3 mg/kg, po; assay type: ADME, organism-based; design: dose 3 mg/kg, route oral; details: in vivo; summary of the method: as §1
# [4] = tested on: Mus musculus; experiment: Toxicity in mouse assessed as increase of spontaneous locomotor activity at 10 to 30 mg/kg, po measured for 5 mins; assay type: organism-based; design: dose 10-30 mg/kg, route oral; details: in vivo
# [5] = tested on: Plasma; experiment: Plasma concentration in mouse at 10 mg/kg, po; assay type: ADME, organism-based; design: dose 10 mg/kg, route oral; details: in vivo; summary of the method: as §1
# [6] = tested on: Plasma; experiment: Plasma concentration in mouse at 30 mg/kg, po; assay type: ADME, organism-based; design: dose 30 mg/kg, route oral; details: in vivo; summary of the method: as §1
# [7] = tested on: Mus musculus; experiment: Antidepressant activity in mouse assessed as reduction of immobility time at 30 mg/kg, po after 60 mins by tail suspension test relative to control; assay type: functional; design: scale not given: the % may be the effect or the level left
# Summary of the method: (§2)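 Mouse tail suspension test, male mice (10–12 per group, blind). Single oral dose in 5% transcutol in saline, 60 min pretreatment. Immobility recorded automatically for 5 min. Compared with vehicle group. Desipramine 100 mg/kg PO used as reference. One-way ANOVA with Dunnett's post test, p < 0.05.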
# [8] = tested on: Mus musculus; experiment: Antidepressant activity in mouse assessed as reduction of immobility time at 100 mg/kg, po after 60 mins by tail suspension test relative to control; assay type: functional; design: scale not given: the % may be the effect or the level left; summary of the method: as §2
# [9] = tested on: Plasma; experiment: Plasma concentration in mouse at 3 mg/kg, po; assay type: ADME, organism-based; design: dose 3 mg/kg, route oral; details: in vivo; summary of the method: as §1
# [10] = tested on: Brain; experiment: Drug level in mouse brain at 10 mg/kg, po; assay type: ADME, organism-based; design: dose 10 mg/kg, route oral; details: in vivo; summary of the method: as §1
# [11] = tested on: Mus musculus; experiment: Antidepressant activity in mouse assessed as reduction of immobility time at 10 mg/kg, po after 60 mins by tail suspension test relative to control; assay type: functional; design: scale not given: the % may be the effect or the level left; summary of the method: as §2
# [12] = Ratio of drug level in brain to plasma in mouse at 30 mg/kg, po; assay type: ADME, organism-based; design: dose 30 mg/kg, route oral; details: brain and plasma, read-out: BPR; summary of the method: as §1
# [13] = molecular target: Sodium-dependent noradrenaline transporter (Homo sapiens, UniProt P23975); experiment: Inhibition of norepinephrine reuptake at NET expressed in MDCK cells; assay type: cell-based
# [14] = tested on: Brain; experiment: Drug level in mouse brain assessed as (3aS,6aR)-3a-(3,4-dichlorophenyl)octahydrocyclopenta[c]pyrrole level at 3 mg/kg, po; assay type: ADME, organism-based; design: dose 3 mg/kg, route oral; details: in vivo; summary of the method: as §1
# [15] = tested on: Mus musculus; experiment: Antidepressant activity in po dosed mouse assessed as reduction of immobility time after 60 mins by tail suspension test; assay type: functional, organism-based; summary of the method: as §2
# [16] = molecular target: Sodium-dependent dopamine transporter (Homo sapiens, UniProt Q01959); experiment: Inhibition of dopamine reuptake at DAT expressed in CHO-K1 cells; assay type: cell-based
# [17] = Ratio of drug level in brain to plasma in po dosed mouse; assay type: ADME, organism-based; details: brain and plasma, read-out: BPR; summary of the method: as §1
# [18] = molecular target: Cytochrome P450 2D6 (Homo sapiens, UniProt P10635); experiment: Inhibition of CYP2D6 in human liver microsomes by LC-MS/MS analysis; assay type: ADME, Microsome
# Summary of the method: (§3)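 Human liver microsomes incubated with isoform-specific substrates and compound, typically 0.1–25 μM. Metabolite formation read by LC-MS/MS, […]. IC50 calculated from the decrease in metabolite formation relative to vehicle control.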
# [19] = molecular target: Cytochrome P450 2C9 (Homo sapiens, UniProt P11712); experiment: Inhibition of CYP2C9 in human liver microsomes by LC-MS/MS analysis; assay type: ADME, Microsome; summary of the method: as §3
# [20] = tested on: Plasma; experiment: Plasma concentration in mouse assessed as (3aS,6aR)-3a-(3,4-dichlorophenyl)octahydrocyclopenta[c]pyrrole level at 30 mg/kg, po; assay type: ADME, organism-based; design: dose 30 mg/kg, route oral; details: in vivo; summary of the method: as §1
# [21] = molecular target: T1, CYP1A (Homo sapiens, UniProt P04798+P05177); experiment: Inhibition of CYP1A in human liver microsomes by LC-MS/MS analysis; assay type: ADME, Microsome; summary of the method: as §3
# T1 sequence (P04798 whole entry): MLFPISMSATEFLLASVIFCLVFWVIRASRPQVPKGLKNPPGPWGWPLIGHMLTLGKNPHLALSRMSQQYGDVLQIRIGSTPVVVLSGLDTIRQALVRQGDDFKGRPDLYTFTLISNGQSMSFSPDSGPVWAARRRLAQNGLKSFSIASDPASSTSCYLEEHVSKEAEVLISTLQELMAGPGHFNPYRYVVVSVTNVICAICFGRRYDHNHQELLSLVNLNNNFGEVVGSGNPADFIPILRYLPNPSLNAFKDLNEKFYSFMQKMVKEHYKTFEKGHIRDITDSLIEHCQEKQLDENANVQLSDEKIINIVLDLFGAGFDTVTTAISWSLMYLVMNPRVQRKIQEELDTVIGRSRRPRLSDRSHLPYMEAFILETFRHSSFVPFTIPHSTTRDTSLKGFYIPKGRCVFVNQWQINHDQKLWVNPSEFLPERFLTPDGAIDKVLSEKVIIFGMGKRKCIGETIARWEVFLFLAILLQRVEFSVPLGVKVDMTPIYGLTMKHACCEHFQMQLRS
# T1 sequence (P05177 whole entry): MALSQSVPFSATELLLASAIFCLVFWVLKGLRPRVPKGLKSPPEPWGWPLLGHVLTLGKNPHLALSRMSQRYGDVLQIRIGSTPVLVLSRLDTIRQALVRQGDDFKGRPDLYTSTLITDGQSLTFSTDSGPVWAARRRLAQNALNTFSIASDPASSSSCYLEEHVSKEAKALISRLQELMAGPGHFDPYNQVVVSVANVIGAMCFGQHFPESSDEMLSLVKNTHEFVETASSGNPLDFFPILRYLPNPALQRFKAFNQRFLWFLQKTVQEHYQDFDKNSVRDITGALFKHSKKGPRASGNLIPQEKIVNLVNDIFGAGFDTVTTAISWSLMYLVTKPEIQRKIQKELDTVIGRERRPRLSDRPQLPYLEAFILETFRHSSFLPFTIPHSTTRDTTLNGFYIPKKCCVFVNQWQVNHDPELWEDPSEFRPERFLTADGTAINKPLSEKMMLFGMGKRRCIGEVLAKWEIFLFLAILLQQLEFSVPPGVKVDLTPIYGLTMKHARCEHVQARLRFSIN
# [22] = molecular target: Sodium-dependent serotonin transporter (Homo sapiens, UniProt P31645); experiment: Inhibition of serotonin reuptake at SERT expressed in HEK293 cells; assay type: cell-based
# [23] = Half life in mouse liver microsomes at 3 uM by LC-MS/MS analysis; assay type: ADME, Microsome
# Summary of the method: (§4)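 Human or mouse liver microsomes (0.5 mg/mL) incubated with 3 μM compound at 37 °C. Reaction started with NADPH and stopped with methanol containing internal standard. Loss of compound followed over 45 min by LC-MS/MS. Peak area ratio to internal standard plotted against time and the slope of the line taken.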
# [24] = molecular target: Cytochrome P450 3A4 (Homo sapiens, UniProt P08684); experiment: Inhibition of CYP3A4 in human liver microsomes by LC-MS/MS analysis; assay type: ADME, Microsome; summary of the method: as §3
# [25] = molecular target: Cytochrome P450 2C19 (Homo sapiens, UniProt P33261); experiment: Inhibition of CYP2C19 in human liver microsomes by LC-MS/MS analysis; assay type: ADME, Microsome; summary of the method: as §3
# [26] = tested on: Brain; experiment: Drug level in mouse brain assessed as (3aS,6aR)-3a-(3,4-dichlorophenyl)octahydrocyclopenta[c]pyrrole level at 10 mg/kg, po; assay type: ADME, organism-based; design: dose 10 mg/kg, route oral; details: in vivo; summary of the method: as §1
# [27] = Half life in human liver microsomes at 3 uM by LC-MS/MS analysis; assay type: ADME, Microsome; summary of the method: as §4
# [28] = tested on: Plasma; experiment: Plasma concentration in mouse assessed as (3aS,6aR)-3a-(3,4-dichlorophenyl)octahydrocyclopenta[c]pyrrole level at 3 mg/kg, po; assay type: ADME, organism-based; design: dose 3 mg/kg, route oral; details: in vivo; summary of the method: as §1
# [29] = tested on: Plasma; experiment: Plasma concentration in mouse assessed as (3aS,6aR)-3a-(3,4-dichlorophenyl)octahydrocyclopenta[c]pyrrole level at 10 mg/kg, po; assay type: ADME, organism-based; design: dose 10 mg/kg, route oral; details: in vivo; summary of the method: as §1
# [30] = tested on: Brain; experiment: Drug level in mouse brain assessed as (3aS,6aR)-3a-(3,4-dichlorophenyl)octahydrocyclopenta[c]pyrrole level at 30 mg/kg, po; assay type: ADME, organism-based; design: dose 30 mg/kg, route oral; details: in vivo; summary of the method: as §1
# Cytochrome P450 3A4, sequence (P08684 whole entry): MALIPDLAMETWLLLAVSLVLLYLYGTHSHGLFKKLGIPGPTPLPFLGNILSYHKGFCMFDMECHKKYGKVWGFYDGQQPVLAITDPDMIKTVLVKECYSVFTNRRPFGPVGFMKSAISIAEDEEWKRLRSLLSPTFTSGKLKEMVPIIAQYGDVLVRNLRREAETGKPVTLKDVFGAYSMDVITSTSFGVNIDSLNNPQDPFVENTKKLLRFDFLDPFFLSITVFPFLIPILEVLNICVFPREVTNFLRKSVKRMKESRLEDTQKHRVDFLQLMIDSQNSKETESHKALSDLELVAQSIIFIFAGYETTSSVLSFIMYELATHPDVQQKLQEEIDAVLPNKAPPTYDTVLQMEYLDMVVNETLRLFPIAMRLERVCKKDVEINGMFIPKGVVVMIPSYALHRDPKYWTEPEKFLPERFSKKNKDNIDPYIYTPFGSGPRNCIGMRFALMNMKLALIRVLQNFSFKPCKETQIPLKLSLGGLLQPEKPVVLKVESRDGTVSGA
# Sodium-dependent serotonin transporter, sequence (P31645 whole entry): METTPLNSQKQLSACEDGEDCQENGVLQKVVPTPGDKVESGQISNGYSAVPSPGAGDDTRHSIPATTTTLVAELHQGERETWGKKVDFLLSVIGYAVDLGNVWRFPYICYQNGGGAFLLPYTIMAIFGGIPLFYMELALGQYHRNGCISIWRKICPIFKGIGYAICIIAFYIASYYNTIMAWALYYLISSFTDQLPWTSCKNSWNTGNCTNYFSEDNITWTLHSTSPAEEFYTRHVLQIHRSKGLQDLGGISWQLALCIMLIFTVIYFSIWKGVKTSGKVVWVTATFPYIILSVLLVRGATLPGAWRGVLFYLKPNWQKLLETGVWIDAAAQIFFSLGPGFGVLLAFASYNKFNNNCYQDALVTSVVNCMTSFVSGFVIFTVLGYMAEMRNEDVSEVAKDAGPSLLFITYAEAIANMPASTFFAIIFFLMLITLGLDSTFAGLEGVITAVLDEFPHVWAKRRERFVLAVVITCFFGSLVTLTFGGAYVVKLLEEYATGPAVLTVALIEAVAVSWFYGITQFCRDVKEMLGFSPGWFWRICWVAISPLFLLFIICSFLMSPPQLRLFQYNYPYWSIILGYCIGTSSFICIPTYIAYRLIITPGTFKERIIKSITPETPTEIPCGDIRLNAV
# Sodium-dependent dopamine transporter, sequence (Q01959 whole entry): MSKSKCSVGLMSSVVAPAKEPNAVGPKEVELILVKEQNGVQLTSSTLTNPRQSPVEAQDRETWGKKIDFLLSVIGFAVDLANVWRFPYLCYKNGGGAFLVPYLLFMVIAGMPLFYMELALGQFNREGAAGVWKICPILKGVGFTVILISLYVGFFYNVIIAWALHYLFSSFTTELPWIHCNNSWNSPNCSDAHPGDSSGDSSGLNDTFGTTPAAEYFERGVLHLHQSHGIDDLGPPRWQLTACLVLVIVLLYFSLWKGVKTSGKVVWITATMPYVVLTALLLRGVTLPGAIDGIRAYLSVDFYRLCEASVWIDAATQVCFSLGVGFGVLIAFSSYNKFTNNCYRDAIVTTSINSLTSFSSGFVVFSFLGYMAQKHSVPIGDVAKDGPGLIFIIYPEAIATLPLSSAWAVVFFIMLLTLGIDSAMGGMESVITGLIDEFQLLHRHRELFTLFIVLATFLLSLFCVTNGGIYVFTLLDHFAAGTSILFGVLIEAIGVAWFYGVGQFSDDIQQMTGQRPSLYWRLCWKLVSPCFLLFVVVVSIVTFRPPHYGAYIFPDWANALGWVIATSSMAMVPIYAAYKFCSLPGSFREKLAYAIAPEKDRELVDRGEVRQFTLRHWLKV
# Sodium-dependent noradrenaline transporter, sequence (P23975 whole entry): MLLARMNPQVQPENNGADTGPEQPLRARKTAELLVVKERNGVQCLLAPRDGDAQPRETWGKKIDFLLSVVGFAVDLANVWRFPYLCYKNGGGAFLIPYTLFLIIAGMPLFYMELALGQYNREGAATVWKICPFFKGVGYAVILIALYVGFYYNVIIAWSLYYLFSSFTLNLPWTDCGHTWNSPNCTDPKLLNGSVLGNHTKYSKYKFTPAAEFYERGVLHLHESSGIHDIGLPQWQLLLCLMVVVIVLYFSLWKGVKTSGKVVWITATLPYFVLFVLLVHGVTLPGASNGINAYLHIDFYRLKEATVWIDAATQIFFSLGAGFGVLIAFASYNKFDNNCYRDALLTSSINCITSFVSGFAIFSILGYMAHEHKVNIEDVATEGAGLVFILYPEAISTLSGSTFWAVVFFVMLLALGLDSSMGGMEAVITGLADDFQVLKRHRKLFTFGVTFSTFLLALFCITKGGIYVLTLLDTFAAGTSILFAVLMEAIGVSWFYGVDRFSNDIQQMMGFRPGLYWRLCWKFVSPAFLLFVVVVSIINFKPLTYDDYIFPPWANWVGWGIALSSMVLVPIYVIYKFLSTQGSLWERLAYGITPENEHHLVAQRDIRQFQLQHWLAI
# Cytochrome P450 2C9, sequence (P11712 whole entry): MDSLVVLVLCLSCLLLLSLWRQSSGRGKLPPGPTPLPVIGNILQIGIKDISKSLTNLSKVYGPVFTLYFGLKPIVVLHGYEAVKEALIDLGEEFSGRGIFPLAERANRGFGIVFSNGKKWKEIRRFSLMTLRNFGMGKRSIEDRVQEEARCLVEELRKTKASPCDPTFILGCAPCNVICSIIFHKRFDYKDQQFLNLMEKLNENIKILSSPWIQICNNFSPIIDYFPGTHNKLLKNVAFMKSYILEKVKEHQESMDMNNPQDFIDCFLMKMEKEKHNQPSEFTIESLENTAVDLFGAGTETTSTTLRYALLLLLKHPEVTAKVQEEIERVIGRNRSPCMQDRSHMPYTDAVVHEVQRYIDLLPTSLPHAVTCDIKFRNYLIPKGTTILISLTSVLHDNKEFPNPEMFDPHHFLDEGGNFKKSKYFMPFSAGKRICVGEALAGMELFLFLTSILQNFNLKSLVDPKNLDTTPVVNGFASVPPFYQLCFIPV
# Cytochrome P450 2C19, sequence (P33261 whole entry): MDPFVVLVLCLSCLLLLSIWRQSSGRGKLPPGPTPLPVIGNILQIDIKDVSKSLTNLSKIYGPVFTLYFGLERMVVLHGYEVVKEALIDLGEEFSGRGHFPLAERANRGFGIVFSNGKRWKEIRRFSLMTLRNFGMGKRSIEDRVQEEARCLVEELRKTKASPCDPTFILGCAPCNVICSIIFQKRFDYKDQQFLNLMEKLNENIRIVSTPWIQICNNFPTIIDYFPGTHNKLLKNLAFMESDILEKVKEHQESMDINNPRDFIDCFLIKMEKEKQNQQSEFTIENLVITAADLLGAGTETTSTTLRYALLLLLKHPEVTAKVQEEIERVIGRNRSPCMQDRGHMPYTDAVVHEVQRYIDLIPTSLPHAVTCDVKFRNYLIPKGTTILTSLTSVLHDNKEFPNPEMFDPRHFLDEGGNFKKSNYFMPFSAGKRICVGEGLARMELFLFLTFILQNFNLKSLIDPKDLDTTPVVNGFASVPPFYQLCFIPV
# Cytochrome P450 2D6, sequence (P10635 whole entry, canonical isoform): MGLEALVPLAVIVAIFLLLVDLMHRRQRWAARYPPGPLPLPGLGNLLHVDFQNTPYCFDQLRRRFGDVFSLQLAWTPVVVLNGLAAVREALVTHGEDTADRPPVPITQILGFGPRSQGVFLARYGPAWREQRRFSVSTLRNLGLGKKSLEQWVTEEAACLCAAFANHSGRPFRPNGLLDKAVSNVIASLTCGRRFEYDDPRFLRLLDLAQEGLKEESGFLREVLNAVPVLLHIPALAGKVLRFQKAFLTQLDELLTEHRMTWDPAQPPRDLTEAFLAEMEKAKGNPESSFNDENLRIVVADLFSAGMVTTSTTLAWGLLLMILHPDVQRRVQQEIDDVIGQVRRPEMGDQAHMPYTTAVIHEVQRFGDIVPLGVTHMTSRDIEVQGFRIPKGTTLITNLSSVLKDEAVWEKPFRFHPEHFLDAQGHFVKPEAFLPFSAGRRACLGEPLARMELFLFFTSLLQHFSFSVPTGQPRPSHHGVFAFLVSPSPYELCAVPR
structure (smiles),measurement,setting,value
Cl.Clc1ccc([C@@]23CCC[C@@H]2CNC3)cc1Cl,Drug uptake,[1],14050 ng/g
same,fraction unbound,[2],0.04
same,Drug uptake,[3],1747 ng/g
same,Activity,[4],Non-toxic
same,Cp,[5],214 ng/mL
same,Cp,[6],569 ng/mL
same,Activity,[7],42%
same,Activity,[8],25%
same,Cp,[9],69 ng/mL
same,Drug uptake,[10],5950 ng/g
same,Activity,[11],29%
same,Kp,[12],30
CN1C[C@H]2CCC[C@@]2(c2ccc(Cl)c(Cl)c2)C1,IC50,[13],0.0224 µM
same,Drug uptake,[14],1531 ng/g
same,Activity,[15],Dose-dependent effect
same,Drug uptake,[1],507 ng/g
same,Drug uptake,[3],34 ng/g
same,IC50,[16],0.148 µM
same,Kp,[17],2
same,IC50,[18],5.21 µM
same,Cp,[5],7 ng/mL
same,IC50,[19],> 25 µM
same,Cp,[6],30 ng/mL
same,Activity,[7],31%
same,Cp,[20],537 ng/mL
same,IC50,[21],> 25 µM
same,IC50,[22],0.00363 µM
same,half-life at 3 µM,[23],27 min
same,Activity,[8],26%
same,IC50,[24],> 25 µM
same,IC50,[25],7.22 µM
same,Cp,[9],2 ng/mL
same,Drug uptake,[26],4762 ng/g
same,half-life at 3 µM,[27],37 min
same,Cp,[28],69 ng/mL
same,Drug uptake,[10],113 ng/g
same,Activity,[11],25%
same,Cp,[29],211 ng/mL
same,Drug uptake,[30],11433 ng/g
